Measured values taken from ChEMBL document CHEMBL1141578, “Structure-based optimization of cephalothin-analogue boronic acids as beta-lactamase inhibitors” (Bioorg Med Chem, 2008).

What was measured:
[1] = Inhibition of AmpC beta lactamase
[2] = Inhibition of AmpC beta lactamase N289A mutant
Procedure, shortened: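 Rates were taken at steady state after the lag phase. Ki came from progress curves with and without inhibitor (Waley method), averaged over five inhibitor concentrations giving ≥50% inhibition, each in triplicate.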

[3] = Inhibition of beta lactamase TEM1
[4] = Inhibition of beta lactamase TEM30

SMILES | Ki [1] [µM] | Ki [2] [µM] | Ki [3] [µM] | Ki [4] [µM]
CC(=O)NCB(O)O [ACETAMIDOMETHYLBORONIC ACID] | 18.5 |  |  | 
O=C(Cc1cccs1)N[C@H](B(O)O)c1cccc(C(=O)O)c1 | 0.001 | 0.017 | 0.064 | 7.8
CB(O)O [METHANE BORONIC ACID] | 1000 |  |  | 
CC(=O)OCC1=C(C(=O)O)N2C(=O)[C@@H](NC(=O)Cc3cccs3)[C@H]2SC1 [CEPHALOTHIN] | 0.32 |  |  | 
O=C(O)/C=C/c1cccc([C@H](NC(=O)Cc2cccs2)B(O)O)c1 |  | 0.0028 | 0.106 | 3.8
O=C(Cc1cccs1)NCB(O)O | 0.32 |  |  | 
O=C(Cc1cccs1)N[C@H](B(O)O)c1ccccc1 | 0.035 |  |  | 
